Screens from PubChem BioAssay.
CHOP inhibitor = CHOP inhibition in unfolded protein response; 220,000 tested, 3.8% active; inhibition, % at 10 µM; CHO-K1 CHOP-promoter luciferase, tunicamycin-induced, 15-18 h;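 active = compounds that reduced the stress-induced luciferase reporter signal by more than about 70% of percent inhibition, limit read from the data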
Dynein transport = blocks dynein driven cargo transport along microtubules; z-score, hits read low; 3617.4 mouse cells, GR-EGFP nuclear translocation imaging; test concentration mostly 20 µM; stimulated with dexamethasone, 1 µM; stronger effect = lower value; 220,000 tested, 0.47% active;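 active = plate z-score of nuclear minus cytoplasmic receptor signal below a set negative limit, without overly bright fluorescence or cell loss, cut at about -3.5 in these data, passing the limit was not always enough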;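 note: z-score of nuclear minus cytoplasmic ring GR-EGFP intensity difference per well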
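Buffer or medium: tet-free, stripped-serum medium; reagent: dexamethasone at 1.0 µM final, 30 min; incubation: 48 h induction, 1 h compound, 30 min dex at 37 °C; measured by: formaldehyde fixation, Hoechst nuclear stain, 10x automated fluorescence imaging; read-out: nuclear-to-cytoplasmic GR-EGFP distribution per well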
T cruzi inh = blocks replication of Trypanosoma cruzi. T. cruzi beta-gal in NIH3T3, luminescence, 90 h. inhibition, % (no concentration beside the values). 300,000 tested, 1.4% active. AID 1885;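 active = mean inhibition across valid replicates above about 55%, limit read from the data; inconclusive = mean below that limit but half or more replicates reach it; inactive = mean below it, under half of replicates reach it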;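 note: signal also drops with host cell toxicity which is not excluded here; higher percent means less beta-gal luminescence so fewer parasites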
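System: Mouse NIH/3T3 fibroblasts infected with β-gal-expressing T. cruzi Tulahuen C4 | Quantity: NIH/3T3 cells, 5,000 per well | Reagent: 5000 reporter trypomastigotes per well | Dosing: Compound pinned at 50 nL/well, DMSO | Schedule: 3 h host attachment, then at least 90 h co-culture | Detection: GalScreen luminescence, 60 min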
UPR CHOP act = activators of apoptotic arm of unfolded protein response (CHOP) | CHO-CHOP luciferase reporter, UPR activation, luminescence; percent of tunicamycin response over DMSO baseline | activation, % at 10 µM | 330,000 tested, 0.34% active | AID 449763;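 active = at 10 µM dose, activation of 40% or more, normalized to positive control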
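measured by = luciferase luminescence | assay system = CHO-CHOP cells, stable luciferase reporter of PERK-eIF2a-CHOP signalling | amount = 500 reporter cells seeded per well | timing = 6 h compound exposure at 37 °C after overnight seeding | controls = positive tunicamycin 10 µg/mL, negative DMSO alone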
L major viab = reduces viability of Leishmania major promastigotes | resazurin fluorescence viability | inhibition, % at 10 µM | 200,000 tested, 9% active | AID 1063; in the data active = inhibition above about 50%;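 note: promastigotes grown with compound for 44 hours at 28 °C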
UPR XBP1 act = adaptive UPR (XBP1) activation | CHO-XBP1 luciferase reporter, IRE1-XBP1 UPR activation, luminescence; percent of tunicamycin response, DMSO as zero | activation, % at 20 µM | 330,000 tested, 0.33% active;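 active = versus positive control, 20 µM dose yields 30% or more activation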
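Signal: luciferase luminescence; Assay system: CHO-XBP1 luciferase reporter cells; Amount: one thousand reporter cells per well; Dosing: 20 µM single concentration, DMSO 1%; Benchmarks: high control tunicamycin 10 µg/mL final, low control DMSO vehicle only; Schedule: 6 h compound exposure at 37 °C, 5% CO2; Evaluation: percent activation relative to tunicamycin reference.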
Large screens that a line does not name were inactive. Only a selection was taken, and hits are over-represented in it overall.

Cc1ccc(NC(=O)C(c2ccccc2)N2CCN(C(=O)c3ccco3)CC2)cc1Cl (configuration not stated)	none (no result: CHOP inhibitor, Dynein transport, T cruzi inh, L major viab)
Clc1ccc(OCCCCCN2CCCC2)c(Br)c1	T cruzi inh 68, L major viab 98
Cc1ccc(C(Sc2ccccc2)C(Cn2cncn2)C(=O)c2ccccc2)cc1 (configuration not stated)	CHOP inhibitor 93
CCN(CC)S(=O)(=O)c1ccc(NC(=S)NC(=O)C(C)C)cc1	L major viab 71.9
CCOc1ccc(/C=C2\SC(=S)N(Nc3ccccc3)C2=O)cc1OC	CHOP inhibitor 82
CCC(=O)N1CCN(c2nc3ccccc3s2)CC1	none
Cc1ccc(NC(=O)Cc2nnc(SCC(=O)c3ccc(Br)cc3)n2C)cc1	CHOP inhibitor 88
Cc1cc(OCCCN2CCCC2)ccc1Cl	none (no result: CHOP inhibitor, Dynein transport, L major viab)
CC(C)(C)C(=O)/C=C/Nc1ccccc1O	L major viab 98
O=C(/C(=C/O)N=Nc1ccccc1Cl)c1ccccc1	none
CCC(CC)CN1C(N(C)C)=NC[C@@H]1CC(C)C	none (no result: CHOP inhibitor, Dynein transport, T cruzi inh, L major viab)
Cc1cc(C(=O)CN2CC(C)OC(C)C2)c(C)n1-c1ccccc1 (configuration not stated)	none
CCN1CCN(c2ccc(S(=O)(=O)N3CCOCC3)cc2NC(=O)C(C)Oc2ccc(Cl)cc2)CC1 (configuration not stated)	none (no result: CHOP inhibitor, Dynein transport, L major viab)
O=C(CCc1ccccc1)Nc1cc(Cl)ccc1O	L major viab 78.5
COc1cc(NC(=O)c2ccccc2)c(OC)cc1NC(=O)CN1C(=O)NC2(CCCCC2C)C1=O (configuration not stated)	none (no result: CHOP inhibitor, Dynein transport, T cruzi inh, L major viab)
Cc1cc(C)c2nc3nc(C)c(C)cc3c(N)c2c1	L major viab 100
COc1ccc(CCNC(=O)CN2CCN(c3cccc(C(F)(F)F)c3)CC2)cc1	CHOP inhibitor 86
COc1ccccc1N1CCN(c2ncc(C(=O)N3CCN(c4cccc(Cl)c4)CC3)c3ccccc23)CC1	CHOP inhibitor 86, T cruzi inh 61, L major viab 62
CCOC(=O)N1CCN(S(=O)(=O)c2ccc(NC(C)=O)cc2)CC1	none (no result: CHOP inhibitor, Dynein transport, L major viab)
N#C/C(=C\c1ccccc1[N+](=O)[O-])C(=O)NC1CCCCC1	L major viab 100
COc1cccc(N2CCN(c3ncnc4c3[nH]c3ccc(F)cc34)CC2C)c1 (configuration not stated)	T cruzi inh inconclusive, L major viab 100 (no result: CHOP inhibitor)
CCCCOc1ccc(C(O)(CC)CCN2CCOCC2)cc1 (configuration not stated)	L major viab 83.3
COc1ccc(Nc2nc(N3CCCCC3)nc(N3CCCCC3)n2)c(OC)c1	none (no result: CHOP inhibitor, Dynein transport, L major viab)
COc1ccc(CCN(C)C(=O)C2CCN(C(=O)Nc3ccccc3)CC2)cc1OC	none (no result: CHOP inhibitor, Dynein transport, L major viab)
COCCCNC(=O)c1nc2ccccc2c(=O)n1NC(=O)Nc1c(Cl)cccc1Cl	none (no result: CHOP inhibitor, Dynein transport, L major viab)
Cc1nc(SCC(=O)N(CC(C)C)C2CCS(=O)(=O)C2)c(C#N)c(C)c1C (configuration not stated)	none (no result: CHOP inhibitor, Dynein transport, T cruzi inh, L major viab)
CN(Cc1ccc(Cl)cc1)C(=O)c1ccccc1SCC(=O)N1CCCC1	none (no result: CHOP inhibitor, Dynein transport, T cruzi inh, L major viab)
CC(OCC(O)CNCC1COc2ccccc2O1)c1ccc(Cl)cc1 (configuration not stated)	L major viab 91
NC(=O)C[n+]1cccc2ccccc21	none
CCOc1ccc(/C=C2\SC(=S)N(CCC(=O)O)C2=O)cc1	CHOP inhibitor 84 (no result: L major viab)
CCN1CCN(CCNC(=O)c2ccc3c(c2)N(Cc2ccc(F)cc2)C(=O)/C(=C/c2ccccc2)S3)CC1	CHOP inhibitor 107, L major viab 101
Fc1ccc(NC(=S)Nc2ccccc2N2CCOCC2)cc1Cl	none
COc1ccc(CCNC(=O)N2c3ccccc3Sc3ccccc32)cc1	L major viab 68 (no result: CHOP inhibitor)
Cc1oc2c(CN3CCC(C)CC3)c(O)ccc2c(=O)c1-c1ccccc1	none (no result: CHOP inhibitor, Dynein transport, L major viab)
OCc1cn(-c2ccccc2)nc1-c1ccc(-c2nn(-c3ccccc3)cc2CO)cc1	CHOP inhibitor 88
N#Cc1cc2c(nc1Cl)CCC2	none (no result: T cruzi inh, L major viab)
CCOc1ccc(OCC)c(-c2c(=O)n(OCc3ccccc3Br)c3ccccc3[n+]2[O-])c1	L major viab 71
